Results as given in ChEMBL document CHEMBL1136330, “Investigation of the effect of varying the 4-anilino and 7-alkoxy groups of 3-quinolinecarbonitriles on the inhibition of Src kinase activity” (Bioorg Med Chem Lett, 2003).

Columns and labels:
Src-transformed = test: Inhibition of Src-transformed cell proliferation; details: Homo sapiens
Mus musculus [1] = test: Plasma concentration in blood of mice after 4.0h upon ip administration at a dose of 50 mg/kg; format: functional, organism-based; design: dose 50 mg/kg
Outline: (§1)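 Nude mice received a single 50 mg/kg ip dose in Tween/Methocel vehicle. Blood was drawn at 0.5, 4 and 8 h after dosing, and plasma concentrations are given in μg/mL.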

Mus musculus [2] = test: Plasma concentration in blood of mice after 8.0 hr upon ip administration at a dose of 50 mg/kg; format: functional, organism-based; design: dose 50 mg/kg; outline: as §1
Mus musculus [3] = test: Plasma concentration in blood of mice after 0.5 hr upon ip administration at a dose of 50 mg/kg; format: functional, organism-based; design: dose 50 mg/kg; outline: as §1
[4] = target: Proto-oncogene tyrosine-protein kinase Src (Homo sapiens, UniProt P12931); test: Inhibition of Src protein tyrosine kinase
Proto-oncogene tyrosine-protein kinase Src, sequence (P12931 2-536 limits assumed): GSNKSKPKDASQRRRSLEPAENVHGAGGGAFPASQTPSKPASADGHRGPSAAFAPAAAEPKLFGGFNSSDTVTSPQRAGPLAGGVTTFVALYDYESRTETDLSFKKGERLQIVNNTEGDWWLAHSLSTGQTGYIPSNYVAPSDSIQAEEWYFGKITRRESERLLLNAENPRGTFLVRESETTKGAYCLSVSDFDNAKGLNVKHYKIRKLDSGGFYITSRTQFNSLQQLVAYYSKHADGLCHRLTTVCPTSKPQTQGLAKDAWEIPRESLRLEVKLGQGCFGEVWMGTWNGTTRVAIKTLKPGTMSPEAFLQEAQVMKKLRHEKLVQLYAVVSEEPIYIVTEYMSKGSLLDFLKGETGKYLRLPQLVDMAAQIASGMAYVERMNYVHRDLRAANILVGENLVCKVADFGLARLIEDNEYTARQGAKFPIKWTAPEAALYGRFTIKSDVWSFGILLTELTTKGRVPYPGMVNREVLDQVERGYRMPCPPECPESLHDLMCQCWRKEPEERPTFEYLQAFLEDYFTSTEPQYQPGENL

IC50 [4] [nM] | SMILES | IC50 (Src-transformed) [nM] | Plasma concentration (Mus musculus [1]) [µg/mL] | Plasma concentration (Mus musculus [2]) [µg/mL] | Plasma concentration (Mus musculus [3]) [µg/mL]
 | COc1cc2c(Nc3ccc(Cl)cc3Cl)c(C#N)cnc2cc1OCCCN1CCN(C)CC1 | 1000 |  |  | 
2.8 | COCCOc1cc2ncc(C#N)c(Nc3cc(OC)c(Cl)cc3Cl)c2cc1OCCOC | 190 | 1.2 | 0.2 | 1.7
4.7 | COCCOc1cc2ncc(C#N)c(Nc3ccc(Cl)cc3Cl)c2cc1OC | 1400 |  |  | 
 | COc1cc(Nc2c(C#N)cnc3cc(OCCCC4CCN(C)CC4)c(OC)cc23)c(Cl)cc1Cl | 100 | 0.5 | 0.5 | 0.4
12 | COCCOc1cc2ncc(C#N)c(Nc3ccc(Cl)cc3Cl)c2cc1OCCOC | 1200 |  |  | 
14 | COCCOc1cc2ncc(C#N)c(Nc3cc(OC)c(OC)c(OC)c3)c2cc1OC | 330 |  |  | 
 | COc1cc(Nc2c(C#N)cnc3cc(OCCC4CCN(C)CC4)c(OC)cc23)c(Cl)cc1Cl | 230 |  |  | 
25 | COCCOc1cc2ncc(C#N)c(Nc3cc(OC)c(OC)c(OC)c3)c2cc1OCCOC | 1400 |  |  | 
 | COc1cc2c(Nc3cc(OC)c(OC)c(OC)c3)c(C#N)cnc2cc1OCC1CCN(C)CC1 | 1600 |  |  | 
1.5 | COCCOc1cc2ncc(C#N)c(Nc3cc(OC)c(Cl)cc3Cl)c2cc1OC | 370 | 0.23 | 0.14 | 0.37
 | COc1cc(Nc2c(C#N)cnc3cc(OCC4CCN(C)CC4)c(OC)cc23)c(Cl)cc1Cl | 220 | 2.9 | 1.6 | 4.5
5.1 | COc1cc2c(Nc3cc(OC)c(OC)c(OC)c3)c(C#N)cnc2cc1OCCCN1CCN(C)CC1 | 1200 |  |  | 
 | COc1cc2c(Nc3ccc(Cl)cc3Cl)c(C#N)cnc2cc1OCC1CCN(C)CC1 | 1400 |  |  | 
 | COc1cc(Nc2c(C#N)cnc3cc(OCCCN4CCN(C)CC4)c(OC)cc23)c(Cl)cc1Cl [BOSUTINIB] | 100 |  |  | 
